Here are results for 1 compound from ChEMBL document CHEMBL1687687, “Identification of a New Series of STAT3 Inhibitors by Virtual Screening” (ACS Med Chem Lett, 2010).

Activity calls are given as the source filed them. No cut-off for these calls is given here.

As a reminder, the inhibition is the change of the read-out against control, counted positive when it falls.

The subject of series [1] is MDA-MB-453. Put plainly: Induction of apoptosis in human MDA-MB-453 cells assessed as increase in caspase3/7 activity at 1-100 uM by fluorescence assay. It counts as functional, cell-based.
Series [2] deals with T1, Signal transducer and activator of transcription 5A (Homo sapiens) (UniProt P42229).
T1 sequence (whole entry): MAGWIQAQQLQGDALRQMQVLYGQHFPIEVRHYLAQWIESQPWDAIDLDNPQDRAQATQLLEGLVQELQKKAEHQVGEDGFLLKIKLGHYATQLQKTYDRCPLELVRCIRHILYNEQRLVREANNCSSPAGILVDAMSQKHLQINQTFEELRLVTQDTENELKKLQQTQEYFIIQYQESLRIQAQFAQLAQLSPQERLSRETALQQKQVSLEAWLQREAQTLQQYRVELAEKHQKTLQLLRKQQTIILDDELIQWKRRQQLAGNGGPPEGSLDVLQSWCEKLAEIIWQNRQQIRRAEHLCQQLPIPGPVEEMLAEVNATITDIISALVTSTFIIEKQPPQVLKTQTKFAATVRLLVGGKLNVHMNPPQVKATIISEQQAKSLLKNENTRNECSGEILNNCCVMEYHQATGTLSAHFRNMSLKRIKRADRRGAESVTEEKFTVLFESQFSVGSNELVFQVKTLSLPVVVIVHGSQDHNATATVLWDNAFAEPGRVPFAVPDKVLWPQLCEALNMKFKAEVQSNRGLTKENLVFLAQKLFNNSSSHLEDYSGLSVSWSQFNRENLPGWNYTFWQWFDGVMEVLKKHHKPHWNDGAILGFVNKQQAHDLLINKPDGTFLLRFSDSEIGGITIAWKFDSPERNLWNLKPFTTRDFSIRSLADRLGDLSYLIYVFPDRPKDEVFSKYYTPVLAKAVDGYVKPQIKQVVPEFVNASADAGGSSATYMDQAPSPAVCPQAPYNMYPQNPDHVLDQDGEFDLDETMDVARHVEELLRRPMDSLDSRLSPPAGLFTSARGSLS
Nature of the series: Inhibition of STAT5a DNA binding activity in IL-6 stimulated human MDA-MB-468 cells at 50 uM by transcription factor ELISA. The format is cell-based.

The target in series [3] is T2, Signal transducer and activator of transcription 1-alpha/beta (Homo sapiens) (UniProt P42224).
T2 sequence (whole entry): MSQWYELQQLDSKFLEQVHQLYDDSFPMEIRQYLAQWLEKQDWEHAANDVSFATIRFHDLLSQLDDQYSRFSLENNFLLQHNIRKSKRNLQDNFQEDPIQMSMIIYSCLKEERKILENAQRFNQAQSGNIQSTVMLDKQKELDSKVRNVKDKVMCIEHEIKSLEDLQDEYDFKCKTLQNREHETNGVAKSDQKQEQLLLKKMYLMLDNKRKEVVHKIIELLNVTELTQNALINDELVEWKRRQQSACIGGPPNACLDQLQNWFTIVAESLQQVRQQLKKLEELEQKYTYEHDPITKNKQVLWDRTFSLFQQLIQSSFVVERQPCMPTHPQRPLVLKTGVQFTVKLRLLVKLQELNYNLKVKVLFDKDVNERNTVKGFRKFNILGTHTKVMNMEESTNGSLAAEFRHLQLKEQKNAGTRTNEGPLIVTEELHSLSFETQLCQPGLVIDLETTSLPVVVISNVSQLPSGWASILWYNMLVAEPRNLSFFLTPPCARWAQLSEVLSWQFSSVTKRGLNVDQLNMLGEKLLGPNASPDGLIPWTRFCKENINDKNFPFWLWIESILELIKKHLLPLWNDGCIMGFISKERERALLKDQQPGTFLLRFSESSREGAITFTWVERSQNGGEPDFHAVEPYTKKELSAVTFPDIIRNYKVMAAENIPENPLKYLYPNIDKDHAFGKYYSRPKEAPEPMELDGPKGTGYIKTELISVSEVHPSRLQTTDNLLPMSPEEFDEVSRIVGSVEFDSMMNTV
Put plainly: Inhibition of STAT1 DNA binding activity in IL-6 stimulated human MDA-MB-468 cells at 50 uM by transcription factor ELISA. It counts as cell-based. In general terms: An ELISA detects its analyte on a solid surface through an enzyme-linked reagent.

Series [4] is described as follows: Plasma concentration in CD1(ICR) mouse at 160 mg/kg, po after 8 hrs by LC-MS analysis. The format is ADME, organism-based. The arrangement: dose 160 mg/kg, route oral.
The target in series [5] is T3, Signal transducer and activator of transcription 3 (Homo sapiens, UniProt P40763). Nature of the series: Inhibition of STAT3 in human MDA-MB-468 cells assessed as reduction in survivin expression at 10 uM by Western blotting. The format is cell-based. In a few lines:
(§1)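 MDA-MB-468 breast cancer cells were treated with compound at a series of concentrations. Cell lysates were analysed by Western blotting for c-myc, cyclin D1 and survivin, with STAT3 Tyr705 phosphorylation probed alongside.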
A general note: In western blotting, separated proteins are transferred to a membrane and probed.

Series [6] has as its target T3, Signal transducer and activator of transcription 3. Nature of the series: Inhibition of STAT3 in human MDA-MB-468 cells assessed as reduction in c-myc expression at 50 uM by Western blotting. It counts as cell-based. In a few lines:
as §1

For series [7] the target is unchanged. Nature of the series: Inhibition of STAT3 in human MDA-MB-468 cells assessed as reduction in c-myc expression at 10 uM by Western blotting. It counts as cell-based. In a few lines: as §1
The test system of series [8] is MDA-MB-468. Put plainly: Induction of apoptosis in human MDA-MB-468 cells assessed as increase in caspase3/7 activity at 1-100 uM by fluorescence assay. It counts as functional, cell-based.
Series [9] concerns SCC-3. Nature of the series: Antitumor activity against human SCC-3 cells xenografted in BALB/cA-v/v nude mouse assessed as decrease in tumor volume at 160 mg/kg, po QD for 4 days measured on 4th day relative to control. The format is functional. The arrangement: scale not given: the % may be the effect or the level left. The method, boiled down:
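Human SCC-3 lymphoma cells implanted subcutaneously in nude mice. Compound given by oral gavage at 160 mg/kg once daily for 4 days. Tumour growth was assessed on day 4 against untreated controls, with significance taken at p < 0.05. Body weight and signs of toxicity were monitored over the same period.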
(Xenograft models place foreign cells or tissue in a host animal.)

Series [10] concerns the target T3, Signal transducer and activator of transcription 3. Put plainly: Inhibition of STAT3 in human MDA-MB-468 cells assessed as reduction in cyclin D1 expression at 20 uM by Western blotting. It counts as cell-based. In a few lines:
as §1

The target is the same in series [11]. Put plainly: Inhibition of STAT3 dimerization transfected in HEK293 cells at 50 uM after 24 hrs followed by 1 hr stimulation with 50 ng/ml IL-6 by FRET assay. The format is cell-based. In a few lines: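 Cell-based FRET dimerization read-out in HEK293 cells co-expressing STAT3-CFP and STAT3-YFP. Cells were pretreated with compound before IL-6 stimulation, and the FRET signal from the STAT3–STAT3 interaction was measured. Values are given as percent inhibition of the signal.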

T3 sequence (P40763 whole entry): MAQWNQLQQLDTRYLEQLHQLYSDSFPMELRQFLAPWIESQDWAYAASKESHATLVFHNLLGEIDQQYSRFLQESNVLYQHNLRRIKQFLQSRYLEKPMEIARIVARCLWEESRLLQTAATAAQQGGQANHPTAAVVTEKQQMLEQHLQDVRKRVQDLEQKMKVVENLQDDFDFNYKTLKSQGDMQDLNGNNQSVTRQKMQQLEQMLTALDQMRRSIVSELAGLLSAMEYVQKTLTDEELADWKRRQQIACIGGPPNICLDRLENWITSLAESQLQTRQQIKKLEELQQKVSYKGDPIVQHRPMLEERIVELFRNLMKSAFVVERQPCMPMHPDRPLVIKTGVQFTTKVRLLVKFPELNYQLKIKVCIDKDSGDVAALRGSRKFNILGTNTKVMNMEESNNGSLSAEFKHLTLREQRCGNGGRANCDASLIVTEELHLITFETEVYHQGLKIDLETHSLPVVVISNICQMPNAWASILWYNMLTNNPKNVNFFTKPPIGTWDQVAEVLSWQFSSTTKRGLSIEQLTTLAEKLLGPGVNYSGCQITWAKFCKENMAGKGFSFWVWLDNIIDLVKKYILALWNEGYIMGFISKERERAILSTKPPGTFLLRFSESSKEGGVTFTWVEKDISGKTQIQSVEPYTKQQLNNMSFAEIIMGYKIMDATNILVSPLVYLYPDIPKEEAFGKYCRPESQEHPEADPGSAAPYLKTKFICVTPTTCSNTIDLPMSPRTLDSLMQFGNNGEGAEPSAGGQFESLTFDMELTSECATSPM

As for `O=C(Nc1nnc(-c2ccco2)o1)c1cc(-c2ccccc2)nc2ccccc12`, the result in [1] was inactive. The inhibition result in series [2] and in series [3] was “inactive” in each case. Moreover, the concentration at 8 h in series [4] is over 260 µM. For the same compound, the inhibition result in series [5], in [6], in series [7] and in series [10] was “Active” in each case. The result in [8] was Active. Moreover, the Activity in series [9] turned out to be 40%. In series [11], the inhibition turned out to be 62%.
